The text below walks through data of article PMC2745078 (Journal of medicinal chemistry, 2009).

Structures are written as SMILES. Read-outs that look alike come from different tables or passages of the source.

Data set [1] concerns the target T1, human 2N4R tau (Homo sapiens, UniProt P10636). As to conditions: near physiological buffer conditions and tau concentrations ref 9; cited from earlier work.
The nature of another data set: Dye aggregation. The note with it: for slope of double log plot of monomer versus dimer concentration / dissociation equilibrium constant for dimerization (Kdim): assembly buffer; for dissociation equilibrium constant for dimerization (Kdim): 1 h at 37°C, mean ± S.D. The format is physicochemical.
The target in data set [2] is T1, human 2N4R tau. The data set can be described thus: Filter trap assay for ODS-induced fibrillization of tau. The format is biochemical.
For data set [3], the system named is sarkosyl-insoluble tau in organotypic slices from JNPL3 transgenic mice (human tau P301L). Put plainly: Organotypic slice culture, sarkosyl-insoluble tau. In kind it is cell-based. The method in brief:
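Cortex/hippocampus of postnatal day-10 JNPL3 mice cut at 400 μm and cultured on membrane inserts 14 days (25% serum). One hemisphere given test compound (0.1 nM–1 μM) for 7 days; contralateral hemisphere given 0.008% DMSO. RIPA extracts equalised for protein, incubated in 1% sarkosyl, spun at 100,000g. Pellet immunoblotted with CP27. Densitometry n = 3, normalised to vehicle; Student's t test.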

Data set [4] concerns organotypic slices from JNPL3 transgenic mice. Put plainly: Organotypic slice culture, cleaved PARP1 and α-tubulin levels. In kind it is cell-based. The note with it: seven days.
Another data set concerns cell culture models. The note with it: cell culture models ref 21, 26, 25; cited from earlier work.
In data set [5] the target is T1, human 2N4R tau. As to conditions: electron microscopy assay format.

T1 sequence (P10636 1-441 isoform P10636-8): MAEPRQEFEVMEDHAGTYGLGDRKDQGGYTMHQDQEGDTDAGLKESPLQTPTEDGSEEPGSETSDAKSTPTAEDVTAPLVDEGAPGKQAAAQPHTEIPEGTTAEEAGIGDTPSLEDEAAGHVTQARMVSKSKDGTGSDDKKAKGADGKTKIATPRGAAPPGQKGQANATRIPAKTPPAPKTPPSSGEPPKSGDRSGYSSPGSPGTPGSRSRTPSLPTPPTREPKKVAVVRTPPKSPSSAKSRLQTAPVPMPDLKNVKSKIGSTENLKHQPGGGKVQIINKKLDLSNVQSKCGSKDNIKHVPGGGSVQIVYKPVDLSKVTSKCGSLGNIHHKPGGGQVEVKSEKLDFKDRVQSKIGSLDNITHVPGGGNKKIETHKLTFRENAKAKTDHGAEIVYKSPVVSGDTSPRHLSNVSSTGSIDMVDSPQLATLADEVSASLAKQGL

For orientation: IC50 means the concentration that gives 50% inhibition. Consider `CCC(/C=C1\Sc2ccc(OC)cc2N1CCO)=C\c1sc2ccc(OC)cc2[n+]1CCO.[I-]` [Compound 1], for which, on human 2N4R tau [1], the IC50 result is “submicromolar”.
On to `CCN1/C(=C/C=C/C=C/C=C/c2sc3ccccc3[n+]2CC)Sc2ccccc21.[I-]` [Compound 5], for which, in the data set “Dye aggregation”, the “slope of double log plot of monomer versus dimer concentration” value amounted to 1.7 ± 0.1 and the “dissociation equilibrium constant for dimerization (Kdim)” value (from here on “dissociation equilibrium constant”) came to 0.68 ± 0.04 µM.
For the compound `CCN1/C(=C/C=C/c2oc3ccccc3[n+]2CC)Oc2ccccc21.[I-]` [Compound 6], the inhibitory activity result on human 2N4R tau [2] (at the highest concentration tested) is reported as “essentially no inhibitory activity”.
`CCN1/C(=C/C=C/C2=[N+](CC)c3ccccc3C2(C)C)C(C)(C)c2ccccc21.[I-]` [Compound 8]: the dimerization result in “Dye aggregation” (any concentration tested up to 96 μM) is listed as “did not dimerize”.
Take `CCCN1/C(=C/C=C/C2=[N+](CCC)c3ccccc3C2(C)C)C(C)(C)c2ccccc21.[I-]` [Compound 9]: the “reduction of inhibitory potency” value at human 2N4R tau [2] (9 (three-carbon N-alkyl) versus 8 (two-carbon)) was ~ 3 fold.
On to `CCCCCCN1/C(=C/C=C/c2sc3ccccc3[n+]2CCCCCC)Sc2ccccc21.[I-]` [Compound 10], for which the inhibitory activity entry on human 2N4R tau [2] (at up to 10 μM concentration) was “completely eliminated activity”.
With `CCN1/C(=C/C(C)=C/c2sc3ccccc3[n+]2CC)Sc2ccccc21.[I-]` [Compound 11, 3,3’-diethyl-9-methylthiacarbocyanine iodide], the “decrease of IC50 by methyl meso substituent” value on human 2N4R tau [2] (11 versus hydrogen meso compound) is 3 fold. For the same compound, at human 2N4R tau [2] (IC50, filter trap assay), the IC50 is about 300 nM. Also, in “Dye aggregation”, the “slope of double log plot of monomer versus dimer concentration” value is 2.3 ± 0.1. Also, the “dissociation equilibrium constant” value in the data set “Dye aggregation” came to 20.9 ± 0.7 µM. For the same compound, the “concentration for dimerization relative to 1” value in “Dye aggregation” (higher than 1 under identical conditions) is 10.0 ± 0.2 fold. For the same compound, the “effect on tau aggregation” value in data set [3] (100 nM, seven days) was “Inhibitory activity was lost”; in data set [3] (300 nM and above, seven days), “tau aggregation was induced”. The “tau aggregation relative to DMSO vehicle alone” value in data set [3] (1 – 10 nM, seven days) is ~ 50%. Also, in data set [3] (organotypic slices), the “lowest media concentration inhibiting tau aggregation” value was 1 nM. For the same compound, the “levels of α-tubulin” value was “unchanged” in data set [4] (1 nM) and “depletion of α-tubulin” in data set [4] (1 μM). Further, the “levels of cleaved PARP1” value in data set [4] (any tested concentration) is “did not increase”. In the data set on cell culture models, the “concentration initiating apoptosis and collapse of the microtubule cytoskeleton” value was over 300 nM.
For the compound `CC(/C=C1\Sc2ccccc2N1CCCS(=O)(=O)[O-])=C\c1sc2ccccc2[n+]1CCCS(=O)(=O)[O-].CC[n+]1ccccc1` [Compound 12], the inhibitory activity result against human 2N4R tau [2] (at up to 10 μM concentration) is “completely lost”. Further, in “Dye aggregation”, the “slope of double log plot of monomer versus dimer concentration” value is 1.8 ± 0.1 and the “dissociation equilibrium constant” value was 7.5 ± 0.4 µM.
With `CN(C)c1ccc2nc3ccc(N(C)C)cc3[s+]c2c1.[Cl-]` [Methylene blue, 3,7-bis(dimethylamino)phenothiazin-5-ium chloride], on human 2N4R tau [5], the behaviour as antagonist result is on record as “partial antagonist”.
